Residue numbers refer to the chain shown, from its start. Values joined by “and” are separate entries in the source; they are usually repeats but may differ in a detail not shown here. Equal values may be shown once.
How the values were obtained:
[1] = system: K2P2.1 (TREK-1); settings: at 1.6 mM; cited from earlier work
[2] = molecular target: T1, K2P2.1 (TREK-1) (Mus musculus, UniProt P97438); test: Two-electrode voltage clamp in Xenopus oocytes, K2P2.1; assay type: cell-based, Murine
T1 sequence (P97438 1-411 isoform P97438-2): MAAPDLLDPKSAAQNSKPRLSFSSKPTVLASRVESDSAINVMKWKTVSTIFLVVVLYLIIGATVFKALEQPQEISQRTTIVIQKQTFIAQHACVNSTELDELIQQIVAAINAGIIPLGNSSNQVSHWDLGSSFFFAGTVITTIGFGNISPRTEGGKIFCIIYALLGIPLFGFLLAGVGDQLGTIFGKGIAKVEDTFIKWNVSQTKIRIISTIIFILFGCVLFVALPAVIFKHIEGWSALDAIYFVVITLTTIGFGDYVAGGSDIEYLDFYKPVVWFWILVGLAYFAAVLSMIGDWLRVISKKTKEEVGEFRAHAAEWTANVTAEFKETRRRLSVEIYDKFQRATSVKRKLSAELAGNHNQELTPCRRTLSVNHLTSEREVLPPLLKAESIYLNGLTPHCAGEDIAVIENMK

[3] = molecular target: T1, K2P2.1 (TREK-1); test: Whole cell patch clamp in HEK-293T cells, K2P2.1; assay type: cell-based, Murine
[4] = molecular target: T2, K2P2.1 (TREK-1) G137I (Mus musculus, UniProt P97438, G152I); test: Two-electrode voltage clamp in Xenopus oocytes, G137I mutant; assay type: cell-based, Murine
T2 sequence (P97438 1-411 isoform P97438-2 G137I): T1 sequence (P97438 1-411 isoform P97438-2) with G137I

[5] = molecular target: T3, K2P2.1 (TREK-1) W275S (Mus musculus, UniProt P97438, W290S); test: Two-electrode voltage clamp in Xenopus oocytes, W275S mutant; assay type: cell-based, Murine
T3 sequence (P97438 1-411 isoform P97438-2 W275S): T1 sequence (P97438 1-411 isoform P97438-2) with W275S
Procedure, shortened: (§1)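 Murine channel cDNAs in pGEMHE/pMO were expressed in Xenopus oocytes and recorded by two-electrode voltage clamp. Bath contained 2 mM [K+]o at pH 7.4. Currents were elicited by a −150 to 50 mV ramp from a −80 mV holding potential. Responses were normalized to basal channel activity and fit with a modified Hill equation (EC50, Imax/Imin, Hill coefficient H). Values are mean ± SD or SEM from ≥2 independent experiments.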

[6] = molecular target: T4, K2P2.1 (TREK-1)-3G (Mus musculus, UniProt P97438); test: Two-electrode voltage clamp in Xenopus oocytes, 3G mutant; assay type: cell-based, Murine
T4 sequence (P97438 16-426): T1 sequence (P97438 1-411 isoform P97438-2) with M1V

[7] = molecular target: T5, K2P10.1 (TREK-2) (Mus musculus, UniProt Q8BUW1); test: Two-electrode voltage clamp in Xenopus oocytes, K2P10.1; assay type: cell-based, Murine
T5 sequence (Q8BUW1 1-535): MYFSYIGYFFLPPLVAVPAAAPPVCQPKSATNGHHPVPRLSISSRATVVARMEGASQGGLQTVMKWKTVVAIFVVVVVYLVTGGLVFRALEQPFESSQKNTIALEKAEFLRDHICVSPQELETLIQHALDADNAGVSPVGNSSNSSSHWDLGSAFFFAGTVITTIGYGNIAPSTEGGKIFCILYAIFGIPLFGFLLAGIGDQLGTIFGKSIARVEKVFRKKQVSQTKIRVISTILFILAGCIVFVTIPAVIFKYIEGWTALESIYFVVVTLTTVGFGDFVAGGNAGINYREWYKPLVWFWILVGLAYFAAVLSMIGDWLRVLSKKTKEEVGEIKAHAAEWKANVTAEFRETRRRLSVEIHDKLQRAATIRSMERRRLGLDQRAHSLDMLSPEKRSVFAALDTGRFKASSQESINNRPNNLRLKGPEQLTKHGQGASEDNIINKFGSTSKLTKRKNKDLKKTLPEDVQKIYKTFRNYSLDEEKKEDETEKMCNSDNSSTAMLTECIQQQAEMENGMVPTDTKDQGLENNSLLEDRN
Procedure, shortened: as §1

[8] = molecular target: T6, K2P4.1 (TRAAK) (Mus musculus, UniProt O88454); test: Two-electrode voltage clamp in Xenopus oocytes, K2P4.1; assay type: cell-based, Murine
T6 sequence (O88454 1-398): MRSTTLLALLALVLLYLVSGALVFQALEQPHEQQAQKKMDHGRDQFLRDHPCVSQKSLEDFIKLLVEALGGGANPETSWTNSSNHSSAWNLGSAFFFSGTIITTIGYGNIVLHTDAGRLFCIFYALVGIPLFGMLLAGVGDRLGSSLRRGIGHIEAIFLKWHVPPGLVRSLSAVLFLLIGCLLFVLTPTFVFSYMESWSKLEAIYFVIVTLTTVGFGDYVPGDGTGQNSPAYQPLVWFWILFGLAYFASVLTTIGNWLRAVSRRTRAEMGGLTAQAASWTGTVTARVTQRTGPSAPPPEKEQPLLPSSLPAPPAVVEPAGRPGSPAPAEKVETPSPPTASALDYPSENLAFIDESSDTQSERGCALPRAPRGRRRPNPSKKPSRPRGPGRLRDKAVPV
Procedure, shortened: as §1

[9] = molecular target: K2P9.1 (TASK-3) (Mus musculus, UniProt Q3LS21); test: Two-electrode voltage clamp in Xenopus oocytes, K2P9.1; assay type: cell-based, Murine
Procedure, shortened: as §1

[10] = molecular target: T7, K2P5.1 (TASK-2) (Mus musculus, UniProt F6V9U5); test: Two-electrode voltage clamp in Xenopus oocytes, K2P5.1; assay type: cell-based, Murine; settings: at 100 μM compound
T7 sequence (F6V9U5 1-502): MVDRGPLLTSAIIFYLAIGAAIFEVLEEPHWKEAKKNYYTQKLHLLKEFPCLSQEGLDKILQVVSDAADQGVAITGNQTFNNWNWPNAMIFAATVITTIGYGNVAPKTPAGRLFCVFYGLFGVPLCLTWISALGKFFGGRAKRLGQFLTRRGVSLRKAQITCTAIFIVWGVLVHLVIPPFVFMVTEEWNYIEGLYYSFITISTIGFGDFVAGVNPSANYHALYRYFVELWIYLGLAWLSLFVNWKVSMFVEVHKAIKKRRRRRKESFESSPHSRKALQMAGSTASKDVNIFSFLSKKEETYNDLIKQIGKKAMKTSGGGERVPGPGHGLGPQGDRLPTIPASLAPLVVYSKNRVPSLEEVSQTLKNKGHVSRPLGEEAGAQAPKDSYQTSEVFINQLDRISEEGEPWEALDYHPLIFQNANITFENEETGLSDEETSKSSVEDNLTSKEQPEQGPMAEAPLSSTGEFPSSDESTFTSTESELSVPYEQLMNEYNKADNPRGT
Procedure, shortened: as §1

[11] = molecular target: K2P3.1 (TASK-1) (Mus musculus, UniProt O35111); test: Two-electrode voltage clamp in Xenopus oocytes, K2P3.1; assay type: cell-based, Murine; settings: at 100 μM compound
Procedure, shortened: as §1

[12] = molecular target: T8, K2P18.1 (TRESK) (Mus musculus, UniProt Q6VV64); test: Two-electrode voltage clamp in Xenopus oocytes, K2P18.1; assay type: cell-based, Murine; settings: at 100 μM compound
T8 sequence (Q6VV64 1-394): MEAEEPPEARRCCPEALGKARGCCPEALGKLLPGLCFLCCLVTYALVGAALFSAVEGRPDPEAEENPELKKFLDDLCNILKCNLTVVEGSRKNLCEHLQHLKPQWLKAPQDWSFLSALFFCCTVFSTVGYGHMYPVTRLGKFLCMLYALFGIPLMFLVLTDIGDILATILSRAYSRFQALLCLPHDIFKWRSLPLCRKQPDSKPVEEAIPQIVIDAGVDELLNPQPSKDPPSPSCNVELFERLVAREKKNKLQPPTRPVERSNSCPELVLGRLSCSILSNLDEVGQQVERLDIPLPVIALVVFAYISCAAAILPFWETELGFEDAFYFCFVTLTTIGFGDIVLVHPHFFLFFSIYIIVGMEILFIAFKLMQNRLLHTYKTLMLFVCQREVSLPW
Procedure, shortened: as §1

[13] = molecular target: Kv7.2 (KCNQ2) (Homo sapiens, UniProt O43526); test: Two-electrode voltage clamp in Xenopus oocytes, Kv7.2; assay type: cell-based; settings: at 100 μM
[14] = molecular target: T1, K2P2.1 (TREK-1); test: Excised membrane patches; assay type: cell-based, Murine; settings: 0 mV, 20 μM
[15] = whole-cell, HEK-293T, 0 mV, 20 μM

K2P3.1 (TASK-1), sequence (O35111 whole entry): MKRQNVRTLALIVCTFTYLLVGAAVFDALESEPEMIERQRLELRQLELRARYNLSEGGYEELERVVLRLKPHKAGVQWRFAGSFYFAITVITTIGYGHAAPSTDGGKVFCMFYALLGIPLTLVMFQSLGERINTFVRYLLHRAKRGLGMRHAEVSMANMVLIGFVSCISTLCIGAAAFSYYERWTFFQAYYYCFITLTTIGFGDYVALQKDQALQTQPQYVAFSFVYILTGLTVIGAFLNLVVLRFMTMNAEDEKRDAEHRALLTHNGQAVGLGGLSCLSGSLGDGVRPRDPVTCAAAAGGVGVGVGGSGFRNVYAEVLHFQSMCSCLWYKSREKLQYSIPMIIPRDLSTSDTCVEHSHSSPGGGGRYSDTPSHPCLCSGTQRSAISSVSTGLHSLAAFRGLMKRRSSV
K2P9.1 (TASK-3), sequence (Q3LS21 whole entry): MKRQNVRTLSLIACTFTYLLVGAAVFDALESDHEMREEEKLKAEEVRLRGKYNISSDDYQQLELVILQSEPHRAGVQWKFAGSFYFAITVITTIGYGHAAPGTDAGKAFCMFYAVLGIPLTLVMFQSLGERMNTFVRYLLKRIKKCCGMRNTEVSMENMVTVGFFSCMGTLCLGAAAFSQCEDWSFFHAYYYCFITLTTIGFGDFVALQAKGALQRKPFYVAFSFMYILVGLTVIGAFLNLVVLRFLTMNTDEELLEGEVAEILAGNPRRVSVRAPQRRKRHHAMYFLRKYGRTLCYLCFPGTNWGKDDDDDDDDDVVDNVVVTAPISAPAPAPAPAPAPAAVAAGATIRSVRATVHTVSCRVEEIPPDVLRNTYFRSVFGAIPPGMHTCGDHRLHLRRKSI
Kv7.2 (KCNQ2), sequence (O43526 whole entry): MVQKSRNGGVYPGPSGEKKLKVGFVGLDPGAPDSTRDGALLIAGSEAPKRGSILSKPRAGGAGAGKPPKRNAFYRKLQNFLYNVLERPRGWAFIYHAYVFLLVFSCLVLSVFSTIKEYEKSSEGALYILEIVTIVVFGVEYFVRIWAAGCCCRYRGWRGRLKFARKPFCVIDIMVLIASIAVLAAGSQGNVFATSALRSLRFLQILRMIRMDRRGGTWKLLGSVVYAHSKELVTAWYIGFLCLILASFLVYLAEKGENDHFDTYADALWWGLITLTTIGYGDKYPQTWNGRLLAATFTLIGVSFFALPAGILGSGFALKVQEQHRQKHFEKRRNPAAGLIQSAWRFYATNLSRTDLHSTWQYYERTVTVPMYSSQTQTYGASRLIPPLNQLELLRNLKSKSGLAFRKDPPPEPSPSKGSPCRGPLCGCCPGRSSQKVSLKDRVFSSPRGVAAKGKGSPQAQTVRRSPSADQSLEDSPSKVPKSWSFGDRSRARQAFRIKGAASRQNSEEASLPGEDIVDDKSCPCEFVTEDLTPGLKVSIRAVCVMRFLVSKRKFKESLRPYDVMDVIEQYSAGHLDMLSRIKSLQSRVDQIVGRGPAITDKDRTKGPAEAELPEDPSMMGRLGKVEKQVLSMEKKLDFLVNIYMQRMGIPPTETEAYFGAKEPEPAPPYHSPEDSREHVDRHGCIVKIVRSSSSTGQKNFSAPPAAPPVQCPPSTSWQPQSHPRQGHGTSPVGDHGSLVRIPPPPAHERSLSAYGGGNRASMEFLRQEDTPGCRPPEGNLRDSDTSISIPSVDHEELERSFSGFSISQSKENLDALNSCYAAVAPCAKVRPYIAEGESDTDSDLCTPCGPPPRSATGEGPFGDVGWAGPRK

For ClC(Cl)Cl [chloroform], the “reported activation (fold)” value [1] is listed as 5.5 fold.
In the case of CC1(C)c2cc(Cl)ccc2N(CCc2nnn[nH]2)c2ccc(Cl)cc21 [ML67-33, 2,7-dichloro-9,9-dimethyl-10-[2-(1H-tetrazol-5-yl)-ethyl]-9,10-dihydro-acridine], the “improved potency (fold)” value ([2]; EC50 compared to ML67-18) is reported as 5 fold, the “H (cooperativity coefficient from the Hill equation)” value ([2]; Xenopus oocytes) is reported as 3.6 ± 0.4 and the “Emax (fold)” value ([2]; Xenopus oocytes, at 100 μM compound) is reported as 11.1 ± 0.4 fold. For the same molecule, the “Emax (fold)” value ([2]; Xenopus oocytes, normalized to basal activity) was 11.1 ± 0.4 fold and ~11 fold, the “Emax (fold)” value ([3]; HEK293 cells) was 11.4 ± 1.1 fold and the “H (cooperativity coefficient from the Hill equation)” value ([3]; HEK293 cells) was 2.3 ± 0.7. For the same molecule, the Emax ([3]; HEK cells, at 100 μM) was 11.4 ± 1.1, the “half-maximal activation time (t1/2act)” value [3, 15] was 4.1 ± 0.5 s and the “time of return to baseline following washout (t1/2wash)” value [3, 15] was 3.9 ± 0.5 s. For the same molecule, the “response to activation (in words)” value [4] was “completely resistant”, the “Emax (fold)” value ([4]; at 150 μM) was 0.9 ± 0.1 at 150 μM fold and the “Emax (fold)” value [5] was 5.1 ± 0.6 fold. The “H (cooperativity coefficient from the Hill equation)” value [5] was 1.6 ± 0.7, the EC50 [6] was 49.4 ± 1.1 µM and the “H (cooperativity coefficient from the Hill equation)” value [6] was 2.2 ± 0.4. For the same molecule, the “Emax (fold)” value [7] was 11.4 ± 1.8 fold, the “H (cooperativity coefficient from the Hill equation)” value [7] was 1.6 ± 0.6 and the Emax ([7]; at 100 μM) was 11.4 ± 1.8. For the same molecule, the “H (cooperativity coefficient from the Hill equation)” value [8] was 1.8 ± 0.4, the “Emax (fold)” value ([8]; at 100 μM compound) was 14.7 ± 1.12 fold and 14.7 ± 1.1 fold and 14.7 ± 1.1 ^d fold and the Emax ([9]; at 100 μM) was 1.7 ± 0.3. For the same molecule, the “Emax (fold)” value ([9]; at 150 μM) was 2.1 ± 0.4 at 150 μM fold, the “Emax (fold)” value [10] was 2.0 ± 0.1 fold and the “Emax (fold)” value [11] was 1.1 ± 0.0 fold and 1.1 ± 0.1 ^d fold. The “Emax (fold)” value [12] was 0.9 ± 0.1 fold and 0.9 ± 0.1 ^d fold, the “effect on Kv7.2 (KCNQ2) (in words)” value [13] was “no effect” and the t1/2act ([14]; inside-out patch) was 10.8 ± 1.3 s. For the same molecule, the t1/2wash ([14]; inside-out patch) was 22.0 ± 5.1 s, the t1/2act ([14]; outside-out patch) was 4.6 ± 0.9 s and the t1/2wash ([14]; outside-out patch) was 3.1 ± 0.7 s.

Source: publication PMC3747594 (ACS Chemical Biology, 2013)
